Data reported in ChEMBL document CHEMBL2157922, “Synthesis and antifungal activity of diverse C-2 pyridinyl and pyridinylvinyl substituted quinolines” (2012).
In brackets after ≈: the same amount, converted by molar mass.

Experiments:
[1] = system: Aspergillus niger; assay: Antifungal activity against Aspergillus niger ATCC 9029 after 48 hrs by broth microdilution technique; assay type: functional; conditions: ATCC 9029, 48 h
In short: (§1)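 Moulds and dermatophytes were run by CLSI broth microdilution in MOPS-buffered RPMI-1640 at pH 7.0. Aspergillus was incubated at 30 °C and dermatophytes at 28–30 °C, in a moist, dark chamber. MIC100, the lowest concentration with no visible growth, was read visually at a time set by growth of the control fungus.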

[2] = system: Nannizzia gypsea; assay: Antifungal activity against Microsporum gypseum CCC 115 after 48 hrs by broth microdilution technique; assay type: functional; conditions: CCC 115, 48 h; in short: as §1
[3] = system: Candida albicans; assay: Antifungal activity against Candida albicans ATCC 10231 after 48 hrs by broth microdilution technique; assay type: functional; conditions: ATCC 10231, 48 h
In short: (§2)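 Yeasts were tested by CLSI broth microdilution in RPMI-1640 buffered to pH 7.0 with MOPS, with compound from 250 down to 0.98 in DMSO stocks. Trays were held at 30 °C in a moist, dark chamber. MIC100, the lowest concentration giving total visual inhibition against the growth control, was read by eye at 48 h.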

[4] = system: Trichophyton rubrum; assay: Antifungal activity against Trichophyton rubrum CCC 113 after 48 hrs by broth microdilution technique; assay type: functional; conditions: CCC 113, 48 h
[5] = system: Aspergillus flavus; assay: Antifungal activity against Aspergillus flavus ATCC 9170 after 48 hrs by broth microdilution technique; assay type: functional; conditions: ATCC 9170, 48 h; in short: as §1
[6] = system: Cryptococcus neoformans; assay: Antifungal activity against Cryptococcus neoformans ATCC 32264 after 48 hrs by broth microdilution technique; assay type: functional; conditions: ATCC 32264, 48 h; in short: as §2
[7] = system: Aspergillus fumigatus; assay: Antifungal activity against Aspergillus fumigatus ATCC 26934 after 48 hrs by broth microdilution technique; assay type: functional; conditions: ATCC 26934, 48 h; in short: as §1
[8] = system: Saccharomyces cerevisiae; assay: Antifungal activity against Saccharomyces cerevisiae ATCC 9763 after 48 hrs by broth microdilution technique; assay type: functional; conditions: ATCC 9763, 48 h; in short: as §2
[9] = system: Trichophyton mentagrophytes; assay: Antifungal activity against Trichophyton mentagrophytes ATCC 9972 after 48 hrs by broth microdilution technique; assay type: functional; conditions: ATCC 9972, 48 h; in short: as §1
[10] = system: Candida albicans; assay: Antifungal activity against Candida albicans CCC 129 after 48 hrs by broth microdilution technique; assay type: functional; conditions: CCC 129, 48 h
[11] = system: Candida albicans; assay: Antifungal activity against Candida albicans CCC 127 after 48 hrs by broth microdilution technique; assay type: functional; conditions: CCC 127, 48 h
[12] = system: Candida albicans; assay: Antifungal activity against Candida albicans CCC 125 after 48 hrs by broth microdilution technique; assay type: functional; conditions: CCC 125, 48 h
[13] = system: Cryptococcus neoformans; assay: Antifungal activity against Cryptococcus neoformans IM 983036 after 48 hrs by broth microdilution technique; assay type: functional; conditions: IM 983036, 48 h
In short: (§3)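 C. neoformans was tested by 96-well RPMI-1640 microdilution, with DMSO-matched growth and sterility control wells. Plates were incubated 48 h at 30 °C in a moist, dark chamber and read at OD405. % inhibition = 100 − (CTW − SCW)/(GCW − SCW), in duplicate. For the clinical isolates, MIC80 and MIC50 are the lowest concentrations giving 80% and 50% inhibition.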

[14] = system: Cryptococcus neoformans; assay: Antifungal activity against Cryptococcus neoformans IM 983040 after 48 hrs by broth microdilution technique; assay type: functional; conditions: IM 983040, 48 h; in short: as §3
[15] = system: Cryptococcus neoformans; assay: Antifungal activity against Cryptococcus neoformans IM 042074 after 48 hrs by broth microdilution technique; assay type: functional; conditions: IM 042074, 48 h; in short: as §3
[16] = system: Candida albicans; assay: Antifungal activity against Candida albicans CCC 130 after 48 hrs by broth microdilution technique; assay type: functional; conditions: CCC 130, 48 h
[17] = system: Cryptococcus neoformans; assay: Antifungal activity against Cryptococcus neoformans IM 972724 after 48 hrs by broth microdilution technique; assay type: functional; conditions: IM 972724, 48 h; in short: as §3
[18] = system: Candida albicans; assay: Antifungal activity against Candida albicans CCC 128 after 48 hrs by broth microdilution technique; assay type: functional; conditions: CCC 128, 48 h
[19] = system: Cryptococcus neoformans; assay: Antifungal activity against Cryptococcus neoformans IM 972751 after 48 hrs by broth microdilution technique; assay type: functional; conditions: IM 972751, 48 h; in short: as §3
[20] = system: Candida tropicalis; assay: Antifungal activity against Candida tropicalis CCC 131 after 48 hrs by broth microdilution technique; assay type: functional; conditions: CCC 131, 48 h
[21] = system: Pichia kudriavzevii; assay: Antifungal activity against Candida krusei CCC 117 after 48 hrs by broth microdilution technique; assay type: functional; conditions: CCC 117, 48 h
[22] = system: Candida albicans; assay: Antifungal activity against Candida albicans CCC 130 after 24 hrs by broth microdilution technique; conditions: CCC 130, 24 h
[23] = system: Nakaseomyces glabratus; assay: Antifungal activity against Candida glabrata CCC 115 after 48 hrs by broth microdilution technique; assay type: functional; conditions: CCC 115, 48 h
[24] = system: Candida parapsilosis; assay: Antifungal activity against Candida parapsilosis CCC 124 after 48 hrs by broth microdilution technique; assay type: functional; conditions: Lodderomyces parapsilosis, CCC 124, 48 h
[25] = system: Candida albicans; assay: Antifungal activity against Candida albicans ATCC 10231 at 31.2 ug/ml after 24 hrs; assay type: functional; conditions: ATCC 10231, 24 h
In short: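 C. albicans was grown in 96-well RPMI-1640 broth microdilution with compound wells diluted from DMSO stocks. Growth wells with matched DMSO and sterility wells were included. After 24 h at 30 °C in a moist, dark chamber, OD405 was read. % inhibition = 100 − (CTW − SCW)/(GCW − SCW) OD, done in duplicate.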

[26] = system: Candida albicans; assay: Antifungal activity against Candida albicans CCC 126 after 48 hrs by broth microdilution technique; assay type: functional; conditions: CCC 126, 48 h
[27] = system: Cryptococcus neoformans; assay: Antifungal activity against Cryptococcus neoformans IM 00319 after 48 hrs by broth microdilution technique; assay type: functional; conditions: IM 00319, 48 h; in short: as §3

`Clc1ccc2nc(/C=C/c3cccnc3)ccc2c1` was tested, and the MIC [1] was greater than 250 µg/mL, the MFC [2] was greater than 250 µg/mL and the MIC [2] was 250 µg/mL (≈ 937 µM). It also gave an MIC [3] greater than 250 µg/mL, an MFC [4] greater than 250 µg/mL and an MIC [4] of 250 µg/mL (≈ 937 µM). The MFC [5] was greater than 250 µg/mL, the MIC [5] was 250 µg/mL (≈ 937 µM) and the MIC [6] was greater than 250 µg/mL. The MFC [7] was greater than 250 µg/mL, the MIC [7] was 250 µg/mL (≈ 937 µM) and the MIC [8] was greater than 250 µg/mL. For the same compound, the MFC [9] was greater than 250 µg/mL and the MIC [9] was 250 µg/mL (≈ 937 µM).
Compound `C(=C\c1ccc2ccccc2n1)/c1cccnc1` has an MFC [1] greater than 250 µg/mL, an MIC [1] of 125 µg/mL (≈ 538 µM) and an MFC [2] of 250 µg/mL (≈ 1080 µM). It also gave an MIC [2] of 62 µg/mL (≈ 267 µM), an MFC [3] greater than 250 µg/mL and an MIC [3] of 250 µg/mL (≈ 1080 µM). For the same compound, the MFC [4] was 250 µg/mL (≈ 1080 µM), the MIC [4] was 62 µg/mL (≈ 267 µM) and the MFC [5] was greater than 250 µg/mL. For the same compound, the MIC [5] was 125 µg/mL (≈ 538 µM), the MFC [6] was 250 µg/mL (≈ 1080 µM) and the MIC [6] was 125 µg/mL (≈ 538 µM). For the same compound, the MFC [7] was greater than 250 µg/mL, the MIC [7] was 125 µg/mL (≈ 538 µM) and the MFC [8] was greater than 250 µg/mL. For the same compound, the MIC [8] was 250 µg/mL (≈ 1080 µM), the MFC [9] was 250 µg/mL (≈ 1080 µM) and the MIC [9] was 62 µg/mL (≈ 267 µM).
Work on `Clc1ccc2nc(-c3ccncc3)ccc2c1` yielded an MIC [1] greater than 250 µg/mL, an MFC [2] of 125 µg/mL (≈ 519 µM) and an MIC [2] of 125 µg/mL (≈ 519 µM). For the same compound, the MIC [3] was greater than 250 µg/mL, the MFC [4] was 125 µg/mL (≈ 519 µM) and the MIC [4] was 125 µg/mL (≈ 519 µM). The MIC [5] was greater than 250 µg/mL, the MFC [6] was 250 µg/mL (≈ 1040 µM) and the MIC [6] was 125 µg/mL (≈ 519 µM). For the same compound, the MIC [7] was greater than 250 µg/mL, the MIC [8] was greater than 250 µg/mL and the MFC [9] was 125 µg/mL (≈ 519 µM). The MIC [9] was 125 µg/mL (≈ 519 µM).
Compound `Clc1ccc2nc(-c3cccnc3)ccc2c1` has an MIC [1] greater than 250 µg/mL, an MFC [2] of 125 µg/mL (≈ 519 µM) and an MIC [2] of 31 µg/mL (≈ 129 µM). It also gave an MIC [3] greater than 250 µg/mL, an MFC [4] of 125 µg/mL (≈ 519 µM) and an MIC [4] of 31 µg/mL (≈ 129 µM). The MIC [5] was greater than 250 µg/mL, the MFC [6] was 125 µg/mL (≈ 519 µM) and the MIC [6] was 62 µg/mL (≈ 258 µM). It also gave an MIC [7] greater than 250 µg/mL, an MIC [8] greater than 250 µg/mL and an MFC [9] of 125 µg/mL (≈ 519 µM). It also gave an MIC [9] of 31 µg/mL (≈ 129 µM).
`Clc1ccc2nc(/C=C/c3ccncc3)ccc2c1` showed an MIC50 [10] of 31.2 µg/mL (≈ 117 µM), an MIC80 [10] of 62.5 µg/mL (≈ 234 µM) and an MFC [1] greater than 250 µg/mL. The MIC [1] was 250 µg/mL (≈ 937 µM), the MIC50 [11] was 31.2 µg/mL (≈ 117 µM) and the MIC80 [11] was 62.5 µg/mL (≈ 234 µM). For the same compound, the MIC50 [12] was 31.2 µg/mL (≈ 117 µM), the MIC80 [12] was 125 µg/mL (≈ 469 µM) and the MIC50 [13] was 7.8 µg/mL (≈ 29.2 µM). For the same compound, the MIC80 [13] was 62.5 µg/mL (≈ 234 µM), the MIC50 [14] was 15.6 µg/mL (≈ 58.5 µM) and the MIC80 [14] was 62.5 µg/mL (≈ 234 µM). For the same compound, the MIC50 [15] was 15.6 µg/mL (≈ 58.5 µM), the MIC80 [15] was 62.5 µg/mL (≈ 234 µM) and the MIC80 [16] was 62.5 µg/mL (≈ 234 µM). For the same compound, the MFC [2] was 125 µg/mL (≈ 469 µM), the MIC [2] was 62 µg/mL (≈ 232 µM) and the MIC50 [17] was 31.2 µg/mL (≈ 117 µM). For the same compound, the MIC80 [17] was 62.5 µg/mL (≈ 234 µM), the MIC50 [18] was 62.5 µg/mL (≈ 234 µM) and the MIC80 [18] was 125 µg/mL (≈ 469 µM). It also gave an MFC [3] greater than 250 µg/mL, an MIC [3] of 125 µg/mL (≈ 469 µM) and an MIC50 [3] of 15.6 µg/mL (≈ 58.5 µM). The MIC80 [3] was 31.2 µg/mL (≈ 117 µM), the MFC [4] was 125 µg/mL (≈ 469 µM) and the MIC [4] was 62 µg/mL (≈ 232 µM). The MIC50 [19] was 15.6 µg/mL (≈ 58.5 µM), the MIC80 [19] was 31.2 µg/mL (≈ 117 µM) and the MFC [5] was greater than 250 µg/mL. It also gave an MIC [5] of 250 µg/mL (≈ 937 µM), an MFC [6] of 250 µg/mL (≈ 937 µM) and an MIC [6] of 125 µg/mL (≈ 469 µM). For the same compound, the MIC50 [6] was 15.6 µg/mL (≈ 58.5 µM), the MIC80 [6] was 31.2 µg/mL (≈ 117 µM) and the MIC50 [20] was 31.2 µg/mL (≈ 117 µM). It also gave an MIC80 [20] of 125 µg/mL (≈ 469 µM), an MIC50 [21] greater than 250 µg/mL and an MIC80 [21] greater than 250 µg/mL. The MIC50 [22] was 31.2 µg/mL (≈ 117 µM), the MIC50 [23] was greater than 250 µg/mL and the MIC80 [23] was greater than 250 µg/mL. For the same compound, the MIC50 [24] was greater than 250 µg/mL, the MIC80 [24] was greater than 250 µg/mL and the inhibition at 31.2 µg/mL [25] was 80%. For the same compound, the MFC [7] was greater than 250 µg/mL, the MIC [7] was 250 µg/mL (≈ 937 µM) and the MFC [8] was greater than 250 µg/mL. The MIC [8] was 125 µg/mL (≈ 469 µM), the MFC [9] was 125 µg/mL (≈ 469 µM) and the MIC [9] was 62 µg/mL (≈ 232 µM). For the same compound, the MIC50 [26] was 31.2 µg/mL (≈ 117 µM), the MIC80 [26] was 62.5 µg/mL (≈ 234 µM) and the MIC50 [27] was 31.2 µg/mL (≈ 117 µM). The MIC80 [27] was 62.5 µg/mL (≈ 234 µM).
